≈ marks a conversion by molar mass, not a printed value. Numbered stars: 1 amine (or outer) side, 2 acyl side, 3 side chain; on linkers, the order of the positions; unused ones are H or OH. Bridge positions count the residues as written; N and C are the ends. Square brackets hold non-standard residues; d marks the D form. Peptide text beside a SMILES is read from it. * marks the point of attachment. hTyr(3S-OH,4S-OH,3'-OSO3H) = N[C@H](C(=O)O)[C@H](O)[C@@H](O)c1ccc(O)c(OS(=O)(=O)O)c1; pTerphenylCO(4''-OnC5H11) = CCCCCOc1ccc(-c2ccc(-c3ccc(C(=O)*)cc3)cc2)cc1; Orn(4R-OH,5R-OH) = O=C([C@H](C[C@@H](O)[C@@H](O)N[*:3])N[*:1])[*:2]; hTyr(3S-OH,4S-OH) = N[C@H](C(=O)O)[C@H](O)[C@@H](O)c1ccc(O)cc1; Pro(3S-OH,4S-Me) = C[C@H]1CN[C@H](C(=O)O)[C@H]1O; X1 = CCCCCOc1ccc(-c2cc(-c3ccc(C(=O)*)cc3)no2)cc1; Gln(3R-OH) = NC(=O)C[C@@H](O)[C@H](N)C(=O)O; Hyp = O=C(O)[C@@H]1C[C@@H](O)CN1
How the values were obtained:
Type in all cases: functional
[1] = Antifungal activity against Candida pulcherrima isolated from candidemia patient by AFST-EUCAST microdilution method; conditions: Metschnikowia pulcherrima
Clavispora lusitaniae = test: Antifungal activity against Clavispora lusitaniae isolated from candidemia patient by AFST-EUCAST microdilution method
Nakaseomyces glabratus = test: Antifungal activity against Candida glabrata isolated from candidemia patient by AFST-EUCAST microdilution method
[Candida] intermedia = Antifungal activity against Candida intermedia isolated from candidemia patient by AFST-EUCAST microdilution method; conditions: Sungouiella intermedia
Candida tropicalis = test: Antifungal activity against Candida tropicalis isolated from candidemia patient by AFST-EUCAST microdilution method
Pichia kudriavzevii [2] = test: Antifungal activity against Candida krusei isolated from candidemia patient by AFST-EUCAST microdilution method
Candida albicans = test: Antifungal activity against Candida albicans isolated from candidemia patient by AFST-EUCAST microdilution method
Candida dubliniensis = test: Antifungal activity against Candida dubliniensis isolated from candidemia patient by AFST-EUCAST microdilution method
[3] = test system: Meyerozyma guilliermondii; test: Antifungal activity against Candida guilliermondii isolated from candidemia patient by AFST-EUCAST microdilution method
Yarrowia lipolytica = test: Antifungal activity against Candida lipolytica isolated from candidemia patient by AFST-EUCAST microdilution method
Candida parapsilosis [4] = test: Antifungal activity against Candida parapsilosis isolated from candidemia patient by AFST-EUCAST microdilution method; conditions: Lodderomyces parapsilosis
Diutina rugosa = test: Antifungal activity against Candida rugosa isolated from candidemia patient by AFST-EUCAST microdilution method
Wickerhamomyces anomalus = test: Antifungal activity against Candida pelliculosa isolated from candidemia patient by AFST-EUCAST microdilution method; conditions: Hansenula anomala
Kluyveromyces marxianus = test: Antifungal activity against Candida kefyr isolated from candidemia patient by AFST-EUCAST microdilution method
Candida parapsilosis [5] = test: Antifungal activity against Candida parapsilosis ATCC 22019 isolated from candidemia patient by AFST-EUCAST microdilution method; conditions: Lodderomyces parapsilosis
In short: (§1)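 Designated quality-control strain included on every testing occasion and run by the AFST-EUCAST broth microdilution reference procedure (EDef 7.1) alongside the clinical isolates. Its MICs were checked against the reference range for EUCAST-evaluated drugs. Pure standard compounds were used: azoles, amphotericin B, flucytosine and echinocandins.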

Pichia kudriavzevii [6] = test: Antifungal activity against Candida krusei ATCC 6258 isolated from candidemia patient by AFST-EUCAST microdilution method; in short: as §1

Row | SMILES | MIC [1] [µg/mL] | MIC90 (Clavispora lusitaniae) [µg/mL] | MIC90 (Nakaseomyces glabratus) [µg/mL] | MIC ([Candida] intermedia) [µg/mL] | MIC90 (Candida tropicalis) [µg/mL] | MIC (Pichia kudriavzevii [2]) [µg/mL] | MIC90 (Pichia kudriavzevii [2]) [µg/mL] | MIC (Candida albicans) [µg/mL] | MIC90 (Candida albicans) [µg/mL] | MIC (Candida dubliniensis) [µg/mL] | MIC [3] [µg/mL] | MIC (Yarrowia lipolytica) [µg/mL] | MIC90 (Candida parapsilosis [4]) [µg/mL] | MIC (Diutina rugosa) [µg/mL] | MIC (Wickerhamomyces anomalus) [µg/mL] | MIC (Kluyveromyces marxianus) [µg/mL] | MIC (Candida parapsilosis [5]) [µg/mL] | MIC (Pichia kudriavzevii [6]) [µg/mL] | further results
1 | C[C@@H]1[C@H](O)[C@@H](C)/C=C/C=C/C=C/C=C/C=C/C=C/C=C/[C@H](O[C@@H]2O[C@H](C)[C@@H](O)[C@H](N)[C@@H]2O)C[C@@H]2O[C@](O)(C[C@@H](O)C[C@@H](O)[C@H](O)CC[C@@H](O)C[C@@H](O)CC(=O)O[C@H]1C)C[C@H](O)[C@H]2C(=O)O [AMPHOTERICIN B] | 0.12 (≈ 0.13 µM) | 4 (≈ 4.33 µM) | 0.5 (≈ 0.541 µM) | 0.5 (≈ 0.541 µM) | 0.25 (≈ 0.271 µM) | 0.25 (≈ 0.271 µM) | 0.25 (≈ 0.271 µM) | 0.12 (≈ 0.13 µM) | 0.12 (≈ 0.13 µM) | 0.06 (≈ 0.0649 µM) | 0.5 (≈ 0.541 µM) | 1 (≈ 1.08 µM) | 0.25 (≈ 0.271 µM) | 0.12 (≈ 0.13 µM) | 0.25 (≈ 0.271 µM) | 0.5 (≈ 0.541 µM) | – | – | MIC (Nakaseomyces glabratus): 0.5 µg/mL (≈ 0.541 µM); MIC (Candida tropicalis): 0.25 µg/mL (≈ 0.271 µM)
2 | CCCCCOc1ccc(-c2ccc(-c3ccc(C(=O)N[C@H]4C[C@@H](O)[C@@H](O)NC(=O)[C@@H]5[C@@H](O)[C@@H](C)CN5C(=O)[C@H]([C@@H](C)O)NC(=O)[C@H]([C@H](O)[C@@H](O)c5ccc(O)cc5)NC(=O)[C@@H]5C[C@@H](O)CN5C(=O)[C@H]([C@@H](C)O)NC4=O)cc3)cc2)cc1 [ANIDULAFUNGIN] ({pTerphenylCO(4''-OnC5H11)}-[Orn(4R-OH,5R-OH)]T[Hyp][hTyr(3S-OH,4S-OH)]T[Pro(3S-OH,4S-Me)]; lactam 1-C) | 0.03 (≈ 0.0263 µM) | 1 (≈ 0.877 µM) | 0.12 (≈ 0.105 µM) | 0.03 (≈ 0.0263 µM) | 0.25 (≈ 0.219 µM) | – | 0.06 (≈ 0.0526 µM) | – | 0.12 (≈ 0.105 µM) | 0.03 (≈ 0.0263 µM) | 0.5 (≈ 0.438 µM) | 0.03 (≈ 0.0263 µM) | 2 (≈ 1.75 µM) | 0.12 (≈ 0.105 µM) | 1 (≈ 0.877 µM) | 16 (≈ 14 µM) | 0.5 (≈ 0.438 µM) | 0.25 (≈ 0.219 µM) | –
3 | CC[C@H](C)C[C@H](C)CCCCCCCCC(=O)N[C@H]1C[C@@H](O)[C@@H](NCCN)NC(=O)[C@@H]2[C@@H](O)CCN2C(=O)[C@H]([C@H](O)CCN)NC(=O)[C@H]([C@H](O)[C@@H](O)c2ccc(O)cc2)NC(=O)[C@@H]2C[C@@H](O)CN2C(=O)[C@H]([C@@H](C)O)NC1=O [CASPOFUNGIN] | 0.03 (≈ 0.0274 µM) | 1 (≈ 0.915 µM) | 1 (≈ 0.915 µM) | 0.03 (≈ 0.0274 µM) | 0.25 (≈ 0.229 µM) | 0.5 (≈ 0.457 µM) | 0.12 (≈ 0.11 µM) | 0.12 (≈ 0.11 µM) | 0.12 (≈ 0.11 µM) | 0.25 (≈ 0.229 µM) | 1 (≈ 0.915 µM) | 0.12 (≈ 0.11 µM) | 2 (≈ 1.83 µM) | 0.25 (≈ 0.229 µM) | 0.03 (≈ 0.0274 µM) | 8 (≈ 7.32 µM) | 2 (≈ 1.83 µM) | 0.5 (≈ 0.457 µM) | –
4 | OC(Cn1cncn1)(Cn1cncn1)c1ccc(F)cc1F [FLUCONAZOLE] | – | 4 (≈ 13.1 µM) | 16 (≈ 52.2 µM) | 1 (≈ 3.27 µM) | 2 (≈ 6.53 µM) | 32 (≈ 104 µM) | 32 (≈ 104 µM) | – | 0.5 (≈ 1.63 µM) | 0.12 (≈ 0.392 µM) | – | – | 4 (≈ 13.1 µM) | 2 (≈ 6.53 µM) | 2 (≈ 6.53 µM) | 0.12 (≈ 0.392 µM) | – | – | –
5 | Nc1nc(=O)[nH]cc1F [FLUCYTOSINE] | 0.12 (≈ 0.93 µM) | 2 (≈ 15.5 µM) | 0.25 (≈ 1.94 µM) | 64 (≈ 496 µM) | 0.5 (≈ 3.87 µM) | – | 2 (≈ 15.5 µM) | – | 2 (≈ 15.5 µM) | 0.12 (≈ 0.93 µM) | 0.12 (≈ 0.93 µM) | 0.12 (≈ 0.93 µM) | 0.5 (≈ 3.87 µM) | 0.5 (≈ 3.87 µM) | 0.12 (≈ 0.93 µM) | 0.12 (≈ 0.93 µM) | – | – | –
6 | CCC(C)n1ncn(-c2ccc(N3CCN(c4ccc(OCC5COC(Cn6cncn6)(c6ccc(Cl)cc6Cl)O5)cc4)CC3)cc2)c1=O (configuration not stated) [ITRACONAZOLE] | 0.12 (≈ 0.17 µM) | 0.25 (≈ 0.354 µM) | 0.5 (≈ 0.709 µM) | 0.12 (≈ 0.17 µM) | 0.12 (≈ 0.17 µM) | 0.12 (≈ 0.17 µM) | 0.12 (≈ 0.17 µM) | – | 0.5 (≈ 0.709 µM) | 0.06 (≈ 0.085 µM) | 1 (≈ 1.42 µM) | 0.12 (≈ 0.17 µM) | 0.12 (≈ 0.17 µM) | 0.03 (≈ 0.0425 µM) | 0.25 (≈ 0.354 µM) | 0.25 (≈ 0.354 µM) | – | – | MIC (Nakaseomyces glabratus): 0.5 µg/mL (≈ 0.709 µM); MIC (Candida tropicalis): 0.12 µg/mL (≈ 0.17 µM)
7 | CCCCCOc1ccc(-c2cc(-c3ccc(C(=O)N[C@H]4C[C@@H](O)[C@@H](O)NC(=O)[C@@H]5[C@@H](O)[C@@H](C)CN5C(=O)[C@H]([C@H](O)CC(N)=O)NC(=O)[C@H]([C@H](O)[C@@H](O)c5ccc(O)c(OS(=O)(=O)O)c5)NC(=O)[C@@H]5C[C@@H](O)CN5C(=O)[C@H]([C@@H](C)O)NC4=O)cc3)no2)cc1 [MICAFUNGIN] (X1-[Orn(4R-OH,5R-OH)]T[Hyp][hTyr(3S-OH,4S-OH,3'-OSO3H)][Gln(3R-OH)][Pro(3S-OH,4S-Me)]; lactam 1-C) | 0.03 (≈ 0.0236 µM) | 0.12 (≈ 0.0945 µM) | 0.25 (≈ 0.197 µM) | 0.03 (≈ 0.0236 µM) | 0.12 (≈ 0.0945 µM) | – | 0.12 (≈ 0.0945 µM) | – | 0.06 (≈ 0.0472 µM) | 0.03 (≈ 0.0236 µM) | 0.25 (≈ 0.197 µM) | 0.03 (≈ 0.0236 µM) | 2 (≈ 1.57 µM) | 0.03 (≈ 0.0236 µM) | 0.5 (≈ 0.394 µM) | 4 (≈ 3.15 µM) | 0.5 (≈ 0.394 µM) | 0.5 (≈ 0.394 µM) | –
8 | CC[C@@H]([C@H](C)O)n1ncn(-c2ccc(N3CCN(c4ccc(OC[C@@H]5CO[C@@](Cn6cncn6)(c6ccc(F)cc6F)C5)cc4)CC3)cc2)c1=O [POSACONAZOLE] | 0.03 (≈ 0.0428 µM) | 0.03 (≈ 0.0428 µM) | 0.25 (≈ 0.357 µM) | 0.25 (≈ 0.357 µM) | 0.12 (≈ 0.171 µM) | – | 0.5 (≈ 0.713 µM) | – | 0.12 (≈ 0.171 µM) | 0.01 (≈ 0.0143 µM) | 0.12 (≈ 0.171 µM) | 0.03 (≈ 0.0428 µM) | 0.12 (≈ 0.171 µM) | 0.03 (≈ 0.0428 µM) | 0.03 (≈ 0.0428 µM) | 0.25 (≈ 0.357 µM) | – | – | MIC (Clavispora lusitaniae): 0.03 µg/mL (≈ 0.0428 µM)
9 | C[C@@H](c1ncncc1F)[C@](O)(Cn1cncn1)c1ccc(F)cc1F [VORICONAZOLE] | 0.25 (≈ 0.716 µM) | 0.5 (≈ 1.43 µM) | 0.5 (≈ 1.43 µM) | 0.06 (≈ 0.172 µM) | 0.12 (≈ 0.344 µM) | – | 1 (≈ 2.86 µM) | 0.01 (≈ 0.0286 µM) | 0.03 (≈ 0.0859 µM) | 0.03 (≈ 0.0859 µM) | 0.06 (≈ 0.172 µM) | 0.03 (≈ 0.0859 µM) | 0.06 (≈ 0.172 µM) | 0.01 (≈ 0.0286 µM) | 0.12 (≈ 0.344 µM) | 4 (≈ 11.5 µM) | – | – | MIC (Candida parapsilosis [4]): 0.06 µg/mL (≈ 0.172 µM)
